In ChEMBL document CHEMBL2311400, “Synthesis and biological evaluation of 4-(aminomethyl)-1-hydroxypyrazole analogues of muscimol as γ-aminobutyric acid(a) receptor agonists” (J Med Chem, 2013):

Key:
[1] = Displacement of [3H]muscimol from GABAA receptor in rat synaptic membrane after 60 mins by scintillation counting analysis; type: cell membranes
Summary of the method: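 Membranes from cortex and central hemispheres of male SPRD rat brains, washed repeatedly in 50 mM Tris-HCl pH 7.4. 70–80 μg protein per well incubated with [3H]muscimol. Separated by GF/C filtration with ice-cold buffer washes; bound radioactivity counted by scintillation. Nonspecific binding defined with 1.0 mM GABA.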

[2] = target: T1, Gamma-aminobutyric acid receptor subunit rho-1 (Homo sapiens, UniProt P24046); assay: Agonist activity at human GABAA rho1 receptor expressed in TSA201 cells after 1 min by FLIPR assay; type: cell-based
T1 sequence (P24046 whole entry): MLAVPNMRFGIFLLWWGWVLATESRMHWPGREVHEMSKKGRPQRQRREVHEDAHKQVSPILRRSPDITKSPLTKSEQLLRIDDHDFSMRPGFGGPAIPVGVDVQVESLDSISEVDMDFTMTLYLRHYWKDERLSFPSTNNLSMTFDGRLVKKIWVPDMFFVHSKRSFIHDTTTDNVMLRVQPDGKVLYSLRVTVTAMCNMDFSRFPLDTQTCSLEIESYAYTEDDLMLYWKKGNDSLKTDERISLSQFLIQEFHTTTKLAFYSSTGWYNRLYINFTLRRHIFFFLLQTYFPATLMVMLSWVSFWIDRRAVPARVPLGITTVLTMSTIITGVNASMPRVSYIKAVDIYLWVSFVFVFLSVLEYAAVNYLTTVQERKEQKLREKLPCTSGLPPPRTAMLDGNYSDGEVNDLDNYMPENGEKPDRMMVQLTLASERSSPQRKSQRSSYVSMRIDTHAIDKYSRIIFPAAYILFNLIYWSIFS
Summary of the method: (§1)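 tsA201 cells transfected with 5 μg human ρ1 cDNA, then plated on poly-D-lysine plates for 16–24 h. Loaded with FLIPR membrane potential blue dye in Krebs buffer (pH 7.4), 30 min at 37 °C. Emission at 560 nm (excitation 530 nm) recorded before and up to 1 min after agonist addition. Curves fitted from ΔFU; duplicate, at least three times.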

[3] = target: T2, GABA-A receptor; alpha-1/beta-2/gamma-2 (Homo sapiens, UniProt P14867+P18507+P47870); assay: Agonist activity at human GABAA alpha1beta2gamma2S receptor expressed in TSA201 cells after 1 min by FLIPR assay; type: cell-based
T2 sequence (P14867 whole entry): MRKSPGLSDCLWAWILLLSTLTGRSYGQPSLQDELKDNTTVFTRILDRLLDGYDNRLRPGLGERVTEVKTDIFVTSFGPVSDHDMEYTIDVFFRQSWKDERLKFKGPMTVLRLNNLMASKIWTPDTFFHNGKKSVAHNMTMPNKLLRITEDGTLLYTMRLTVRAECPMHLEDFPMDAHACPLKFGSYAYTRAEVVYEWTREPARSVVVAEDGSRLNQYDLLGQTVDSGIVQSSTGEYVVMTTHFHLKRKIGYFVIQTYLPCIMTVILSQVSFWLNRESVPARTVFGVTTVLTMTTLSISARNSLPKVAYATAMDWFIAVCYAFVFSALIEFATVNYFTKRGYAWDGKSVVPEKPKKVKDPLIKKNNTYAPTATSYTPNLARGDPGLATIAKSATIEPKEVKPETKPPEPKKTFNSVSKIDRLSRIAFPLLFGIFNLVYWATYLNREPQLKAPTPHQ
T2 sequence (P47870 whole entry): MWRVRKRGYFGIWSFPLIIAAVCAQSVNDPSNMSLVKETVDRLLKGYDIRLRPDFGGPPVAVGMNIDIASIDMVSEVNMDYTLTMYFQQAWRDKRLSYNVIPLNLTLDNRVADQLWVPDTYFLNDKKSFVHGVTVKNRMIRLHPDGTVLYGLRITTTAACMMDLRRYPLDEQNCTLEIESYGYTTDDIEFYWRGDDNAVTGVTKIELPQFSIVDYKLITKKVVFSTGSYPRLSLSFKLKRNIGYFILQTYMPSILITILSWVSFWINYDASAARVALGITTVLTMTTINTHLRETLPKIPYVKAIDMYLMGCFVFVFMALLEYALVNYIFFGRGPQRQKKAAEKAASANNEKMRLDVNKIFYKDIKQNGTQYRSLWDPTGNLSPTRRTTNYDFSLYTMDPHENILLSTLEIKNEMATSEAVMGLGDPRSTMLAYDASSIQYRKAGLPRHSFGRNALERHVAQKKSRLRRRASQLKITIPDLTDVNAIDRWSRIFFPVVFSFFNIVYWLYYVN
T2 sequence (P18507 whole entry): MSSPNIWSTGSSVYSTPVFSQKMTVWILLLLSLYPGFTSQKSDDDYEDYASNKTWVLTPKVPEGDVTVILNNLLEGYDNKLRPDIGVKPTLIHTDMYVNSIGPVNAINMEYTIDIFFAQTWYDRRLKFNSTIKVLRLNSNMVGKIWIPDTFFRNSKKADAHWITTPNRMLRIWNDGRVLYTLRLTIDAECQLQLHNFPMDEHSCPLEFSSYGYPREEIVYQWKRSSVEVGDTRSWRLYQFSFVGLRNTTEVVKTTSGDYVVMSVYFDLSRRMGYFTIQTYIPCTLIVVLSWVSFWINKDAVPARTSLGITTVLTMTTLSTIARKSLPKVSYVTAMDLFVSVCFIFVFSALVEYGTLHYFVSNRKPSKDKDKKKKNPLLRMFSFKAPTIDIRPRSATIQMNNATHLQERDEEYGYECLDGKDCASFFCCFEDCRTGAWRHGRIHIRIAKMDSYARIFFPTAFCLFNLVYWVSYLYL
Summary of the method: (§2)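 tsA201 cells transfected with 1 μg α (1, 2, 3 or 5), 1 μg β2 and 3 μg γ2S cDNA (Polyfect). Cells replated onto poly-D-lysine plates and assayed 16–24 h later. Loaded with FMP blue dye in Krebs buffer pH 7.4 for 30 min at 37 °C.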

[4] = target: GABA A receptor alpha-2/beta-2/gamma-2 (Homo sapiens) (UniProt P47870+P18507+P47869); assay: Agonist activity at human GABAA alpha2beta2gamma2S receptor expressed in TSA201 cells after 1 min by FLIPR assay relative to GABA; type: cell-based
Summary of the method: as §2, with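 “°C. Fluorescence (ex 530/em 560 nm) read before and up to 1 min after agonist addition. ΔFU concentration-response curves; duplicate, ≥3 experiments.” for “°C.”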

[5] = target: T3, GABA-A receptor; alpha-1/beta-2/gamma-2 (Homo sapiens) (UniProt P14867+P47870+P18507); assay: Agonist activity at human GABAA alpha1beta2gamma2S receptor expressed in HEK293 cells by patch clamp electrophysiology assay relative to GABA; type: cell-based
[6] = target: GABA A receptor alpha-3/beta-2/gamma-2 (Homo sapiens) (UniProt P47870+P18507+P34903); assay: Agonist activity at human GABAA alpha3beta2gamma2S receptor expressed in TSA201 cells after 1 min by FLIPR assay relative to GABA; type: cell-based
Summary of the method: as §2, with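 “°C. Fluorescence (ex 530/em 560 nm) read before and up to 1 min after agonist addition. ΔFU concentration-response curves; duplicate, ≥3 experiments.” for “°C.”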

[7] = target: T1, Gamma-aminobutyric acid receptor subunit rho-1; assay: Agonist activity at human GABAA rho1 receptor expressed in HEK293 cells by patch clamp electrophysiology assay relative to GABA; type: cell-based
Summary of the method: (§3)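 Human ρ1 (pCDNA3) co-transfected with a GFP plasmid into HEK 293 cells. Whole-cell voltage clamp at −60 mV, 40–72 h after transfection, room temperature (20–22 °C). Extracellular solution pH 7.35; intrapipette solution with KCl 140 mM, EGTA 10 mM, MgATP 2 mM, pH 7.3.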

[8] = target: T4, GABA A receptor alpha-2/beta-2/gamma-2 (Homo sapiens, UniProt P18507+P47869+P47870); assay: Agonist activity at human GABAA alpha2beta2gamma2S receptor expressed in TSA201 cells after 1 min by FLIPR assay; type: cell-based; summary of the method: as §2
T4 sequence (P47870 whole entry): T2 sequence (P47870 whole entry)
T4 sequence (P18507 whole entry): T2 sequence (P18507 whole entry)
T4 sequence (P47869 whole entry): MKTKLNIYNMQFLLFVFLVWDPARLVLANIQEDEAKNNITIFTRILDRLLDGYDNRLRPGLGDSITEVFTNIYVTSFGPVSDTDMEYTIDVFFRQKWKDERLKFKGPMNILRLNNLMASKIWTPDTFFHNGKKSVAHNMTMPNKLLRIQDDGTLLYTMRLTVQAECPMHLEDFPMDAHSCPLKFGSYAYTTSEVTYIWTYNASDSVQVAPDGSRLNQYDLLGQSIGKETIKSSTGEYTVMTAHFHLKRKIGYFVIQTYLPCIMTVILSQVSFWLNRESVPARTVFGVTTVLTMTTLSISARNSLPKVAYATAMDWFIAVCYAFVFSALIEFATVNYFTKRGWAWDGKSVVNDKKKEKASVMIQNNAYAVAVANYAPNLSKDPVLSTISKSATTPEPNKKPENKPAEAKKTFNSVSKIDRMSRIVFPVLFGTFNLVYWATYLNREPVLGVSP

[9] = target: T1, Gamma-aminobutyric acid receptor subunit rho-1; assay: Agonist activity at human GABAA rho1 receptor expressed in TSA201 cells after 1 min by FLIPR assay relative to GABA; type: cell-based; summary of the method: as §1
[10] = target: T1, Gamma-aminobutyric acid receptor subunit rho-1; assay: Agonist activity at human GABAA rho1 receptor expressed in HEK293 cells by patch clamp electrophysiology assay; type: cell-based; summary of the method: as §3
TSA201 = assay: Agonist activity at human GABAA alpha5beta2gamma2S receptor expressed in TSA201 cells after 1 min by FLIPR assay relative to GABA; type: cell-based
Summary of the method: as §2, with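 “°C. Fluorescence (ex 530/em 560 nm) read before and up to 1 min after agonist addition. ΔFU concentration-response curves; duplicate, ≥3 experiments.” for “°C.”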

[11] = target: T2, GABA-A receptor; alpha-1/beta-2/gamma-2; assay: Agonist activity at human GABAA alpha1beta2gamma2S receptor expressed in HEK293 cells by patch clamp electrophysiology assay; type: cell-based
[12] = target: T5, GABA A receptor alpha-3/beta-2/gamma-2 (Homo sapiens, UniProt P18507+P34903+P47870); assay: Agonist activity at human GABAA alpha3beta2gamma2S receptor expressed in TSA201 cells after 1 min by FLIPR assay; type: cell-based; summary of the method: as §2
T5 sequence (P47870 whole entry): T2 sequence (P47870 whole entry)
T5 sequence (P18507 whole entry): T2 sequence (P18507 whole entry)
T5 sequence (P34903 whole entry): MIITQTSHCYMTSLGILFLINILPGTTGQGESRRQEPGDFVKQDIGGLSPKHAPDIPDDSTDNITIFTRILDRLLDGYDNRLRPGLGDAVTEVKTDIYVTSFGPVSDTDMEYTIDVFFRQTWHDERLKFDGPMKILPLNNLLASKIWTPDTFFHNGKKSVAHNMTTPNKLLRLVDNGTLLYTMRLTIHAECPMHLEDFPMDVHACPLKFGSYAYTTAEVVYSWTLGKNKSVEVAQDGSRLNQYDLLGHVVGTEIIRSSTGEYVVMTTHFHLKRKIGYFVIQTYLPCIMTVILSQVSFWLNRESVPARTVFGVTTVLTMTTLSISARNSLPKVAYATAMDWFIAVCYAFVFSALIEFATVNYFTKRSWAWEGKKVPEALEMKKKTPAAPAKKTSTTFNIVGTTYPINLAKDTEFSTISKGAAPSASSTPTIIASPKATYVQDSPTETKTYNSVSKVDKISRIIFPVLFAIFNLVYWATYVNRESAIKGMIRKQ

[13] = Agonist activity at human GABAA alpha5beta2gamma2S receptor expressed in TSA201 cells after 1 min by FLIPR assay; type: cell-based; details: tsA201, 1 min
[14] = target: T3, GABA-A receptor; alpha-1/beta-2/gamma-2 (Homo sapiens); assay: Agonist activity at human GABAA alpha1beta2gamma2S receptor expressed in TSA201 cells after 1 min by FLIPR assay relative to GABA; type: cell-based
Summary of the method: as §2, with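 “°C. Fluorescence (ex 530/em 560 nm) read before and up to 1 min after agonist addition. ΔFU concentration-response curves; duplicate, ≥3 experiments.” for “°C.”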

Row | Structure (SMILES) | Ki [1] [µM] | pKi [1] | EC50 [2] [µM] | EC50 [3] [µM] | further results
1 | Cc1nn(O)c(C)c1CN | > 100 | – | – | – | –
2 | NCc1cn(O)nc1I | 32 | 4.5 | > 500 | > 500 | –
3 | NCc1cn(O)nc1Cc1ccccc1 | > 100 | – | – | – | –
4 | Cc1nn(O)cc1CN | 68 | 4.16 | – | – | –
5 | On1ncc2c1CCNC2 | > 100 | – | – | – | –
6 | Oc1noc2c1CCNC2 [GABOXADOL] | 0.16 | – | – | 14 | –
7 | NCc1cn(O)nc1-c1ccccc1 | > 100 | – | > 500 | > 500 | –
8 | On1cc2c(n1)CCNC2 | > 100 | – | – | – | –
9 | NCc1cn(O)nc1CCc1ccccc1 | > 100 | – | – | – | –
10 | NCc1cnn(O)c1 | 0.22 | 6.68 | 3.1 | 13 | Rmax [4]: 77%; Rmax [5]: 69%; Rmax [6]: 77%; Rmax [7]: 70%; EC50 [8]: 4.5 µM; Rmax [9]: 77%; EC50 [10]: 55 µM; Rmax (TSA201): 77%; EC50 [11]: 19 µM; EC50 [12]: 5.6 µM; EC50 ([13]; read-out: EC50): 780 nM; EC50 ([13]; read-out: pEC50 (converted)): 794 nM; Rmax [14]: 77%
